# Measurements: ChEMBL document CHEMBL3352149, “Promiscuity and selectivity in covalent enzyme inhibition: a systematic study of electrophilic fragments” (J Med Chem, 2014)
# Active and inactive are the calls of the source. The calls are words filed in the database; no cut-off is given here.
# Legend:
# [1] = test system: Escherichia coli; test: Inhibition of Escherichia coli MetAP at 25 uM after 20 mins by HPLC analysis
# Procedure, shortened: (§1)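 Endpoint assay. Enzyme (50 nM) was preincubated with 25 μM compound for 20 min at 37 °C in 50 mM Tris pH 7.5, 100 mM NaCl, 100 μM CoCl2, 0.075% BSA. MGMM substrate (400 μM) was then added for 15 min (human MetAP-1) or 20 min (E. coli MetAP). Reactions were stopped with TFA. GMM product was quantified by RP-HPLC, UV 214 nm. Triplicate.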
# [2] = target: Methionine aminopeptidase 1 (Homo sapiens) (UniProt P53582); test: Inhibition of human MetAP at 25 uM after 20 mins by HPLC analysis; procedure, shortened: as §1
# [3] = test system: Escherichia coli; test: Inhibition of wild-type Escherichia coli MurA compound preincubated for 10 mins before substrate addition at 25 uM measured after 15 mins by LC-MS method
# [4] = test system: Escherichia coli; test: Inhibition of wild-type Escherichia coli MurB compound preincubated for 10 mins before substrate addition at 25 uM measured after 15 mins by LC-MS method
# Procedure, shortened: (§2)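 E. coli wild-type enzyme (4 nM) was preincubated with 25 μM compound for 10 min at 37 °C. Enzymatically generated nucleotide-sugar substrate (~200 μM) plus ATP (~200 μM), or NADPH 200 μM for MurB, was added for 10 min. Reactions were started with amino-acid cosubstrate (MurC–F) or EP-UNAG (MurB), run 15 min at 37 °C, and quenched with formic acid. Product was measured by negative-ESI LC-MS EIC peak area. MgCl2: MurC 10, MurD/E 2, MurF 5 mM; MurB had 5 mM KCl. All in 50 mM NH4HCO3, 0.07% BSA, 1% DMSO; triplicate.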
# [5] = test system: Escherichia coli; test: Inhibition of wild-type Escherichia coli MurC compound preincubated for 10 mins before substrate addition at 25 uM measured after 15 mins by LC-MS method; procedure, shortened: as §2
# [6] = test system: Escherichia coli; test: Inhibition of wild-type Escherichia coli MurD compound preincubated for 10 mins before substrate addition at 25 uM measured after 15 mins by LC-MS method; procedure, shortened: as §2
# [7] = test system: Escherichia coli; test: Inhibition of wild-type Escherichia coli MurE compound preincubated for 10 mins before substrate addition at 25 uM measured after 15 mins by LC-MS method; procedure, shortened: as §2
# [8] = test system: Escherichia coli; test: Inhibition of wild-type Escherichia coli MurF compound preincubated for 10 mins before substrate addition at 25 uM measured after 15 mins by LC-MS method; procedure, shortened: as §2
# [9] = GSH reactivity of the compound assessed as adducts formation by RP-HPLC analysis
# Procedure, shortened: (§3)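 Fresh aqueous glutathione (10 mM solution) was added to 50 mM Tris-maleate buffer, pH 7.5. The reaction was started with compound from 10 mM DMSO stock (final 250 μM). Mixtures were followed by reversed-phase HPLC on an ODS column with a gradient to 100% B; rate constants are given in l·mol⁻¹·s⁻¹.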
# [10] = GSH reactivity of the compound assessed as adducts formation meaured over 3 hrs by RP-HPLC analysis; procedure, shortened: as §3
# [11] = target: Genome polyprotein (dengue virus type 2) (UniProt P12823); test: Inhibition of Dengue virus serotype 2 NS2B-NS3 protease at 50 uM
# [12] = target: Genome polyprotein (West Nile virus) (UniProt P06935); test: Inhibition of West Nile virus NS2B-NS3 protease at 50 uM
# Sequence of Genome polyprotein (West Nile virus) (P06935 whole entry): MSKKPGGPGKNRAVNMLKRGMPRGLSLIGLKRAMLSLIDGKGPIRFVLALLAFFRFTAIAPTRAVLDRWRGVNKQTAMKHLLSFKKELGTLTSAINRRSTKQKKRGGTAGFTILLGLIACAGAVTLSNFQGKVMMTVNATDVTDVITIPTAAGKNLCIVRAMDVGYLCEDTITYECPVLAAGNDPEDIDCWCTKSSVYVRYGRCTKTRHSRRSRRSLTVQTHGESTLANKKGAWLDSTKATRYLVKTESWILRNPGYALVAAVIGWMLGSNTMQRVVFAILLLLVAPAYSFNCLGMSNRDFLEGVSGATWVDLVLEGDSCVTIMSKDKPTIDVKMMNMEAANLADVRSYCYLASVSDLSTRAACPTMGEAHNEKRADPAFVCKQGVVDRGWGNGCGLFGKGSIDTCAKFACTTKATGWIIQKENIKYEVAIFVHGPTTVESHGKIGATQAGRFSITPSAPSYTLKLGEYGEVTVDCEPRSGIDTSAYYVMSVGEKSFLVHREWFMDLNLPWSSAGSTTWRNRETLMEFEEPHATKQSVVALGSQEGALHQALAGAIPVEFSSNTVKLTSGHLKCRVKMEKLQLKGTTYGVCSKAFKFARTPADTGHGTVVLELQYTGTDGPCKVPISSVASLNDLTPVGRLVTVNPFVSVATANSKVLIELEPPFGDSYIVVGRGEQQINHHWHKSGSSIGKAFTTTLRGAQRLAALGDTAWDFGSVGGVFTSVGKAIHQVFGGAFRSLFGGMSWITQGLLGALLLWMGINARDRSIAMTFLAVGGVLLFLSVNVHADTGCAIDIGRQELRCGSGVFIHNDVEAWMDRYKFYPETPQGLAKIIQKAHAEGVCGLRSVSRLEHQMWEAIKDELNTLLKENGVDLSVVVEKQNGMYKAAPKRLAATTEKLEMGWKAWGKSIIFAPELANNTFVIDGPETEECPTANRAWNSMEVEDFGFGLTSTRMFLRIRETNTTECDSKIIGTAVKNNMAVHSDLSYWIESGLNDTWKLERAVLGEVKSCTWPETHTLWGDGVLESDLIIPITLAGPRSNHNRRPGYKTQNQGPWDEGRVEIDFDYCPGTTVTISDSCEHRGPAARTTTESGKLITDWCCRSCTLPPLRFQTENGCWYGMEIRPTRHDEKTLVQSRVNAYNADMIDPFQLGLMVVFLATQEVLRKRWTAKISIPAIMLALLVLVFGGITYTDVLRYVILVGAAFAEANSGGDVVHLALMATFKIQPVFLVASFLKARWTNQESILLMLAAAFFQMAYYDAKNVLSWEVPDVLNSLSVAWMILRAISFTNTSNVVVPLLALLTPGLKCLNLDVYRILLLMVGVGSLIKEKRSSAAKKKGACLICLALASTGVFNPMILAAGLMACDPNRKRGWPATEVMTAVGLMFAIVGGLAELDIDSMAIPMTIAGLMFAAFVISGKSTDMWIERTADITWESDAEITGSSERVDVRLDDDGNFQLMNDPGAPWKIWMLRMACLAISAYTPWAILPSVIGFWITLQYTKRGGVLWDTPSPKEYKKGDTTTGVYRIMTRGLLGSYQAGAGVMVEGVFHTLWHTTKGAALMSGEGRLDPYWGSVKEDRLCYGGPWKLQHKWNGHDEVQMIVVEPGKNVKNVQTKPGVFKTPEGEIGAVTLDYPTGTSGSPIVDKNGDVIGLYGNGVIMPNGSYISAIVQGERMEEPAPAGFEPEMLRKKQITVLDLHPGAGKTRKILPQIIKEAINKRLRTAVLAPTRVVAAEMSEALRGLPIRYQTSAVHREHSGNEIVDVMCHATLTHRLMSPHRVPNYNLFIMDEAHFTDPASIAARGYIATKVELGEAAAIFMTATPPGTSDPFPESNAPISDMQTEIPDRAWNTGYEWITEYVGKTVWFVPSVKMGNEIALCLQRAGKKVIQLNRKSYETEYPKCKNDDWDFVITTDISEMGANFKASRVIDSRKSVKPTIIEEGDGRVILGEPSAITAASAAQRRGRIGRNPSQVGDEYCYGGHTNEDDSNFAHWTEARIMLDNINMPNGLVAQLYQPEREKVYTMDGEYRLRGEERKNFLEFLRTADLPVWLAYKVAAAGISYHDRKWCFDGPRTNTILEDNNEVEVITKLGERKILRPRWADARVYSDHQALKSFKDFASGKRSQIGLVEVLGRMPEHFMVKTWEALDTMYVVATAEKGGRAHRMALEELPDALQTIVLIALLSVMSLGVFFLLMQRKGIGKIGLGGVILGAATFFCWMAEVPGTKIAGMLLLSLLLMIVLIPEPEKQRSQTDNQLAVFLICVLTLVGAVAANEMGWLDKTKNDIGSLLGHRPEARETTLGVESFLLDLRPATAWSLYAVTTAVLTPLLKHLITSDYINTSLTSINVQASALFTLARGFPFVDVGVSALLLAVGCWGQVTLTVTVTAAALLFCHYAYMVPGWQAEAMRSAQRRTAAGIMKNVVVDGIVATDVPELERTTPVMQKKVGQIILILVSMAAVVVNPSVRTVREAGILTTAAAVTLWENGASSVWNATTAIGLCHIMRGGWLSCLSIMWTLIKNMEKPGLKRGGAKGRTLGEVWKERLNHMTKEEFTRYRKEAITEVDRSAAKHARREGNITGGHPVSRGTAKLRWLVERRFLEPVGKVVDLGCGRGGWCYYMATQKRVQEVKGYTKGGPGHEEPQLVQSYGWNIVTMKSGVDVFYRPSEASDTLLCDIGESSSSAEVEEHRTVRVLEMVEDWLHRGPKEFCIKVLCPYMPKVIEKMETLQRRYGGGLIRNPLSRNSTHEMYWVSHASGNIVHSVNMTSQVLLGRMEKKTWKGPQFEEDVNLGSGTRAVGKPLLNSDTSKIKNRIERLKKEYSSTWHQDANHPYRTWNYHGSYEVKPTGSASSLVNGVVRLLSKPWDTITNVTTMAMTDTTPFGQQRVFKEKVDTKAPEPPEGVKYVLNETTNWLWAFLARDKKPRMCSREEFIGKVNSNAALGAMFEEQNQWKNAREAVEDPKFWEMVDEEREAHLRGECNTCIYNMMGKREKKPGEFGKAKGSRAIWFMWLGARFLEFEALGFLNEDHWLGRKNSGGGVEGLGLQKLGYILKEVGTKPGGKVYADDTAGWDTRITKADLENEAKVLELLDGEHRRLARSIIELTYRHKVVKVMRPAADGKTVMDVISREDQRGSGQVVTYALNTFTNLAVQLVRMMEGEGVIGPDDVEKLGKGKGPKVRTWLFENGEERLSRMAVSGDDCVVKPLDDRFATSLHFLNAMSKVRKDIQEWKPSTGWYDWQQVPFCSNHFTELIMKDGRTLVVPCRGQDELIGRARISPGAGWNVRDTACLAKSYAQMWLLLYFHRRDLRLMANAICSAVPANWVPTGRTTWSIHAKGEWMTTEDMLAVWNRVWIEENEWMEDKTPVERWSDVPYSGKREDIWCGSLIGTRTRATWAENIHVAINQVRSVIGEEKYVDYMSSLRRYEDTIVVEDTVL
# [13] = target: Prothrombin (Bos taurus) (UniProt P00735); test: Inhibition of Bovine thrombin using Boc-Val-Pro-Arg-AMC as substrate compound preincubated at 25 uM for 15 mins by fluorescence assay
# Procedure, shortened: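 Bovine thrombin (final 10 nM) was preincubated 15 min with 25 μM compound in 50 mM Tris-HCl pH 7.5, 150 mM NaCl, 0.05% Tween 20. The reaction was started with Boc-Val-Pro-Arg-AMC (50 μM final). Fluorescence (ex 355/em 460 nm) was monitored continuously for 10 min; activity taken as slope (RFU/s). Triplicate.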
# [14] = GSH reactivity of the compound assessed as half life by RP-HPLC analysis
# [15] = test system: Escherichia coli; test: Induction of covalent MurA enzyme adduct formation preincubated with UNAG substrate for 10 mins compound treated at 300 uM after 1 hr by ESI-MS analysis
# Procedure, shortened: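 E. coli MurA (25 μM) preincubated with UNAG 300 μM for 10 min at 37 °C, then test compound added at 300 μM. Incubation ran 60 min at 37 °C in 50 mM NH₄HCO₃, pH 7.9. Samples were spin-desalted on Sephadex G-25, then analysed by flow-injection positive-mode ESI-MS for enzyme adducts. Untreated enzyme served as control.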
# [16] = test system: Escherichia coli; test: Induction of covalent MurE enzyme adduct formation preincubated with UNAG substrate for 10 mins compound treated at 300 uM after 1 hr by ESI-MS analysis
# [17] = test system: Escherichia coli; test: Induction of covalent MetAP enzyme adduct formation at 300 uM after 1 hr by ESI-MS analysis
# Procedure, shortened: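 E. coli MetAP (25 μM) was incubated with 300 μM compound for 60 min at 37 °C in 50 mM NH4HCO3, pH 7.9, with 200 μM CoCl2. Untreated enzyme served as control. Samples were spin-desalted on Sephadex G-25 and analysed by flow-injection ESI-MS in positive mode (isocratic water/acetonitrile 95/5 with 0.1% formic acid), looking for covalent adducts.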
# [18] = test system: HeLa; test: Cytotoxicity against human HeLa cells assessed as reduction in cell viability after 24 hrs by CellTiter-Blue assay; assay type: cell-based
# Procedure, shortened: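 HeLa cells seeded in triplicate at 5×10^3 cells/well and grown 24 h at 37 °C/5% CO2. Compounds at varying concentrations were added as a 2x stock in phenol-red-free DMEM with FBS, penicillin/streptomycin, sodium pyruvate and L-glutamine, then left 24 h. Medium was replaced with CellTiter-Blue medium for 3 h. A570/A610 was read after background subtraction, as % of untreated controls; EC50 derived.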
Structure (SMILES),inhibition [1] [%],inhibition [2] [%],inhibition [3] [%],inhibition [4] [%],inhibition [5] [%],inhibition [6] [%],inhibition [7] [%],inhibition [8] [%],Activity [9] [L/mol/s],Activity [10] [%],inhibition [11] [%],inhibition [12] [%],inhibition [13] [%],T1/2 [14] [h],Activity [15],Activity [16] [L/mol/s],Activity [17] [L/mol/s],EC50 [18] [µM]
C=CC(=O)Nc1ccc(F)cc1,< 15,< 15,< 15,< 15,< 15,< 15,< 15,< 15,< 0.1,< 5,< 15,< 15,< 15,–,–,–,–,–
O=C(NCc1ccccc1)C1CC(Br)=NO1 (stereo not drawn),< 15,< 15,< 15,18,< 15,16,< 15,15,< 0.1,–,< 15,< 15,< 15,> 200,–,–,–,–
COc1ccc(NC(=O)C2CC(Br)=NO2)cc1 (stereo not drawn),< 15,< 15,< 15,< 15,< 15,< 15,18,< 15,< 0.1,–,< 15,21,< 15,> 200,–,–,–,–
Cc1ccc(NC(=O)C2CC(Br)=NO2)cc1 (stereo not drawn),19,< 15,< 15,< 15,< 15,< 15,< 15,< 15,< 0.1,–,< 15,22,< 15,> 200,–,–,–,–
C=CC(=O)Nc1ccc([N+](=O)[O-])cc1,< 15,< 15,< 15,< 15,< 15,< 15,< 15,< 15,< 0.1,< 5,< 15,< 15,< 15,–,–,–,–,–
C=CC(=O)Nc1ccc(C)cc1,< 15,< 15,< 15,< 15,< 15,< 15,< 15,< 15,< 0.1,< 5,< 15,< 15,< 15,–,–,–,–,–
C=CC(=O)NC1CCCC1,< 15,17,< 15,< 15,< 15,< 15,< 15,< 15,< 0.1,< 5,< 15,< 15,< 15,–,–,–,–,–
C[S+](C)CC(=O)Nc1ccccc1,< 15,< 15,< 15,< 15,< 15,< 15,32,< 15,–,–,< 15,< 15,< 15,–,inactive,< 0.1,< 0.1,> 100
N#CCC(=O)Nc1ccccc1,< 15,< 15,< 15,< 15,< 15,< 15,23,< 15,< 0.1,–,< 15,< 15,< 15,–,inactive,< 0.1,< 0.1,> 100
C=CC(=O)NCc1ccccc1,< 15,< 15,< 15,< 15,< 15,< 15,< 15,< 15,< 0.1,< 5,< 15,< 15,< 15,–,–,–,–,–
CCCCNC(=O)C1CC(Br)=NO1 (stereo not drawn),< 15,< 15,< 15,< 15,< 15,< 15,27,< 15,< 0.1,–,< 15,< 15,< 15,> 200,–,–,–,> 100
C=CC(=O)NCCCC,< 15,20,< 15,< 15,< 15,< 15,< 15,< 15,< 0.1,< 5,< 15,< 15,< 15,–,–,–,–,> 100
O=C(NC1CCCC1)C1CC(Br)=NO1 (stereo not drawn),< 15,< 15,< 15,< 15,< 15,15,16,< 15,< 0.1,–,< 15,< 15,< 15,> 200,–,–,–,–
C=CC(=O)NC(CCCC)C(=O)OC (stereo not drawn),< 15,< 15,< 15,< 15,< 15,< 15,< 15,< 15,< 0.1,< 5,< 15,< 15,< 15,–,–,–,–,–
O=C(NCCc1ccccc1)C1CC(Br)=NO1 (stereo not drawn),< 15,< 15,< 15,16,< 15,18,23,< 15,< 0.1,–,< 15,< 15,< 15,> 200,–,–,–,–
O=C(Nc1ccc(F)cc1)C1CC(Br)=NO1 (stereo not drawn),< 15,< 15,< 15,< 15,< 15,< 15,23,21,< 0.1,–,< 15,< 15,< 15,> 200,–,–,–,–
CCCCNC(=O)C[S+](C)C,< 15,< 15,< 15,< 15,< 15,< 15,29,< 15,–,–,< 15,< 15,< 15,–,–,< 0.1,–,> 100
